≈ marks a conversion by molar mass, not a printed value. Non-standard residues stand in square brackets, D forms with d. Residues, ends and D or L forms follow the SMILES beside them. Orn = NCCC[C@H](N)C(=O)O
Experiments:
Escherichia coli [1] = test: Antibacterial activity against Escherichia coli F-50 measured every 24 hrs for 5 days by conventional dilution method; type: functional
Summary of the method: (§1)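 Broth dilution in nutrient broth, inoculum 3 × 10⁵ cfu/ml. MIC is the lowest concentration showing no growth, read visually every 24 h over 5 days. Run alongside a positive growth control and standard drug controls. Tests in duplicate, repeated twice.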

[2] = test system: Trichophyton mentagrophytes; test: Antifungal activity against Trichophyton mentagrophytes measured every 24 hrs for 14 days by conventional dilution method; type: functional
Summary of the method: (§2)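 Dilution assay in Sabouraud dextrose broth, inoculum 2 × 10^3–4 cfu/ml. MIC is the lowest concentration with no visible growth after 14 days of incubation. Run alongside a positive growth control and standard drug controls. Tests in duplicate, repeated twice.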

Bacillus cereus [3] = test: Antibacterial activity against Bacillus cereus 8035 measured every 24 hrs for 5 days by conventional dilution method; type: functional; summary of the method: as §1
[4] = Acute toxicity in ip dosed mouse; type: organism-based; details: in vivo
Summary of the method: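 Mice; each compound given at 5 dose levels, 10 animals per dose (n = 50 per compound). Animals observed for 72 h; toxicity expressed as average lethal dose (LD50) calculated from mortality across dose groups.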

Aspergillus niger [5] = test: Antifungal activity against Aspergillus niger BKMF-1119 measured every 24 hrs for 14 days by conventional dilution method; type: functional; summary of the method: as §2
Candida albicans [6] = test: Antifungal activity against Candida albicans 885-653 measured every 24 hrs for 14 days by conventional dilution method; type: functional; summary of the method: as §2
Staphylococcus aureus [7] = test: Antibacterial activity against Staphylococcus aureus 209p measured every 24 hrs for 5 days by conventional dilution method; type: functional; summary of the method: as §1
Pseudomonas aeruginosa [8] = test: Antibacterial activity against Pseudomonas aeruginosa 9027 measured every 24 hrs for 5 days by conventional dilution method; type: functional; summary of the method: as §1
Escherichia coli [9] = test: Bactericidal activity against Escherichia coli F-50 after 4 hrs; type: functional; details: F-50, 4 h
Summary of the method: (§3)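 Tubes contained 1 mL test compound in nutrient agar, 5 to 500 per ml. Bacteria in normal saline broth (3 × 10⁵ cfu/ml, 1 mL) were added and held 4 h, then transferred onto meal-peptone agar plates and incubated at 37 °C. MBC is the dilution giving total cell death.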

Bacillus cereus [10] = test: Bactericidal activity against Bacillus cereus 8035 after 4 hrs; type: functional; details: Bacillus cereus, 8035, 4 h; summary of the method: as §3
Staphylococcus aureus [11] = test: Bactericidal activity against Staphylococcus aureus 209p after 4 hrs; type: functional; summary of the method: as §3
Pseudomonas aeruginosa [12] = test: Bactericidal activity against Pseudomonas aeruginosa 9027 after 4 hrs; type: functional; details: Pseudomonas aeruginosa, 9027, 4 h; summary of the method: as §3
Candida albicans [13] = test: Fungicidal activity against Candida albicans 885-653 after 6 hrs; type: functional; details: 885-653, 6 h
Summary of the method: (§4)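 Tubes of test compound (5 to 500 per ml, 1 mL in nutrient agar) with fungi were incubated at 26 °C for 6 h. Inocula were then prepared in Sabouraud dextrose broth and incubated at 26 °C. The fungicidal concentration is the one giving total cell death.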

[14] = test system: Trichophyton mentagrophytes; test: Fungicidal activity against Trichophyton mentagrophytes after 6 hrs; type: functional; summary of the method: as §4
Aspergillus niger [15] = test: Fungicidal activity against Aspergillus niger BKMF-1119 after 6 hrs; type: functional; details: BKMF-1119, 6 h; summary of the method: as §4

SMILES	MIC (Escherichia coli [1]) [mg/L]	MIC [2] [mg/L]	MIC (Bacillus cereus [3]) [mg/L]	MIC (Aspergillus niger [5]) [mg/L]	MIC (Candida albicans [6]) [mg/L]	MIC (Staphylococcus aureus [7]) [mg/L]	MIC (Pseudomonas aeruginosa [8]) [mg/L]	LD50 [4] [mg/kg]	MBC (Escherichia coli [9]) [mg/L]	MBC (Bacillus cereus [10]) [mg/L]	MBC (Staphylococcus aureus [11]) [mg/L]	MBC (Pseudomonas aeruginosa [12]) [mg/L]	MFC (Candida albicans [13]) [mg/L]	MFC [14] [mg/L]	MFC (Aspergillus niger [15]) [mg/L]
CCCCCCCCCn1c(=O)c2c(-c3ccccc3)nc(-c3ccc[n+](Cc4cccc(C[n+]5cccc(-c6nc(-c7ccccc7)c7c(=O)n(CCCCCCCCC)c8ccccc8n67)c5)c4)c3)n2c2ccccc21.[Br-].[Br-]	500	500	15.6	> 500	7.8	3.9	> 500	108	–	–	–	–	–	–	–
CC1COc2c(N3CCN(C)CC3)c(F)cc3c(=O)c(C(=O)O)cn1c23 (configuration not stated) [OFLOXACIN]	–	–	1.5 (≈ 4.15 µM)	–	–	0.97 (≈ 2.68 µM)	3.1 (≈ 8.58 µM)	–	–	–	–	–	–	–	–
CCn1cc(C(=O)O)c(=O)c2cc(F)c(N3CCNCC3)cc21 [NORFLOXACIN]	1.5 (≈ 4.7 µM)	–	7.8 (≈ 24.4 µM)	–	–	2.42 (≈ 7.58 µM)	3 (≈ 9.39 µM)	–	5 (≈ 15.7 µM)	12.5 (≈ 39.1 µM)	5 (≈ 15.7 µM)	5 (≈ 15.7 µM)	–	–	–
CCCCCC[n+]1cccc(-c2nc(-c3ccccc3)c3c(=O)[nH]c4ccccc4n23)c1.[Br-]	> 500	> 500	125	> 500	250	62.5	> 500	75.8	–	–	–	–	–	–	–
CCCCCCn1c(=O)c2c(-c3ccccc3)nc(-c3ccc[n+](Cc4cccc(C[n+]5cccc(-c6nc(-c7ccccc7)c7c(=O)n(CCCCCC)c8ccccc8n67)c5)c4)c3)n2c2ccccc21.[Br-].[Br-]	> 500	> 500	62.5	> 500	15.6	12.5	> 500	–	–	–	–	–	–	–	–
O=c1[nH]c2ccccc2n2c(-c3ccc[n+](Cc4ccccc4)c3)nc(-c3ccccc3)c12.[Cl-]	> 500	500	125	> 500	62.5	31.3	> 500	65.7	–	–	–	–	–	–	–
Clc1ccccc1C(c1ccccc1)(c1ccccc1)n1ccnc1 [CLOTRIMAZOLE]	–	3.13 (≈ 9.08 µM)	–	–	0.39 (≈ 1.13 µM)	–	–	–	–	–	–	–	0.39 (≈ 1.13 µM)	3.13 (≈ 9.08 µM)	–
O=C(O)c1cn(C2CC2)c2cc(N3CCNCC3)c(F)cc2c1=O [CIPROFLOXACIN]	–	–	0.25 (≈ 0.754 µM)	–	–	0.25 (≈ 0.754 µM)	–	–	0.5 (≈ 1.51 µM)	0.25 (≈ 0.754 µM)	0.25 (≈ 0.754 µM)	0.5 (≈ 1.51 µM)	–	–	–
O=c1[nH]c2ccccc2n2c(-c3ccc[n+](CCCCCC[n+]4cccc(-c5nc(-c6ccccc6)c6c(=O)[nH]c7ccccc7n56)c4)c3)nc(-c3ccccc3)c12.[Br-].[Br-]	> 500	> 500	> 500	> 500	> 500	500	> 500	–	–	–	–	–	–	–	–
C[C@@H]1[C@H](O)[C@@H](C)/C=C/C=C/C=C/C=C/C=C/C=C/C=C/[C@H](O[C@@H]2O[C@H](C)[C@@H](O)[C@H](N)[C@@H]2O)C[C@@H]2O[C@](O)(C[C@@H](O)C[C@@H](O)[C@H](O)CC[C@@H](O)C[C@@H](O)CC(=O)O[C@H]1C)C[C@H](O)[C@H]2C(=O)O [AMPHOTERICIN B]	–	3.13 (≈ 3.39 µM)	–	20 (≈ 21.6 µM)	0.97 (≈ 1.05 µM)	–	–	27.7	–	–	–	–	50 (≈ 54.1 µM)	250 (≈ 271 µM)	250 (≈ 271 µM)
CCCCCCCCC[n+]1cccc(-c2nc(-c3ccccc3)c3c(=O)n(CCCCCC)c4ccccc4n23)c1.[Br-]	500	250	0.97	> 500	0.97	0.97	> 500	120	500	50	5	> 500	50	250	> 500
CCCCCCCCCCCCCCCCCCn1c(=O)c2c(-c3ccccc3)nc(-c3ccc[n+](Cc4ccccc4)c3)n2c2ccccc21.[Cl-]	> 500	> 500	> 500	> 500	> 500	500	> 500	–	–	–	–	–	–	–	–
O=c1c2c(-c3ccccc3)nc3n2c2ccccc2n1CCCCCCCCCCn1c(=O)c2c(-c4ccccc4)nc(n2c2ccccc21)-c1ccc[n+](c1)Cc1cccc(c1)C[n+]1cccc-3c1.[Br-].[Br-]	> 500	> 500	> 500	> 500	250	125	> 500	–	–	–	–	–	–	–	–
CC(C)C[C@@H]1NC(=O)[C@H](CCCN)NC(=O)[C@H](C(C)C)NC(=O)[C@@H]2CCCN2C(=O)[C@@H](Cc2ccccc2)NC(=O)[C@H](CC(C)C)NC(=O)[C@H](CCCN)NC(=O)[C@H](C(C)C)NC(=O)[C@@H]2CCCN2C(=O)[C@@H](Cc2ccccc2)NC1=O [GRAMICIDIN S] (cyclo(L[dF]PV[Orn]L[dF]PV[Orn]))	–	–	–	–	–	–	–	26	–	–	–	–	–	–	–
CCCC[n+]1cccc(-c2nc(-c3ccccc3)c3c(=O)[nH]c4ccccc4n23)c1.[I-]	> 500	> 500	> 500	> 500	> 500	500	> 500	63.2	–	–	–	–	–	–	–

Now from value to compound, other results behind:

MIC (Escherichia coli [1]) [mg/L]	MIC [2] [mg/L]	MIC (Bacillus cereus [3]) [mg/L]	MIC (Aspergillus niger [5]) [mg/L]	MIC (Candida albicans [6]) [mg/L]	MIC (Staphylococcus aureus [7]) [mg/L]	MIC (Pseudomonas aeruginosa [8]) [mg/L]	SMILES	LD50 [4] [mg/kg]	MBC (Escherichia coli [9]) [mg/L]	MBC (Bacillus cereus [10]) [mg/L]	MBC (Staphylococcus aureus [11]) [mg/L]	MBC (Pseudomonas aeruginosa [12]) [mg/L]	MFC (Candida albicans [13]) [mg/L]	MFC [14] [mg/L]	MFC (Aspergillus niger [15]) [mg/L]
> 500	> 500	> 500	> 500	> 500	> 500	> 500	Cl.O=c1[nH]c2ccccc2n2c(-c3cccnc3)nc(-c3ccccc3)c12	–	–	–	–	–	–	–	–
> 500	500	12.5	> 500	3.9	1.95	> 500	CCCCCCCCCn1c(=O)c2c(-c3ccccc3)nc(-c3ccc[n+](Cc4ccccc4)c3)n2c2ccccc21.[Cl-]	–	> 500	> 500	50	> 500	500	> 500	> 500
> 500	250	> 500	> 500	3.9	> 500	> 500	O=c1[nH]c2ccccc2n2c(-c3ccc[n+](CCCC[n+]4cccc(-c5nc(-c6ccccc6)c6c(=O)[nH]c7ccccc7n56)c4)c3)nc(-c3ccccc3)c12.[Br-].[Br-]	–	–	–	–	–	–	–	–
> 500	> 500	> 500	> 500	> 500	> 500	> 500	Cl.O=c1[nH]c2ccccc2n2c(-c3ccccn3)nc(-c3ccccc3)c12	–	–	–	–	–	–	–	–
> 500	> 500	125	> 500	> 500	62.5	> 500	CCCn1c(=O)c2c(-c3ccccc3)nc(-c3ccc[n+](Cc4ccccc4)c3)n2c2ccccc21.[Cl-]	–	–	–	–	–	–	–	–
> 500	500	6.3	> 500	50	1.5	> 500	CCCCCCCCCn1c(=O)c2c(-c3ccccc3)nc(-c3ccc[n+](CCCCCCCCC)c3)n2c2ccccc21.[Br-]	–	> 500	500	50	> 500	500	> 500	> 500
> 500	> 500	> 500	> 500	> 500	500	> 500	Cc1nc(-c2ccc[n+](Cc3ccccc3)c2)n2c1c(=O)[nH]c1ccccc12.[Cl-]	–	–	–	–	–	–	–	–
> 500	> 500	125	> 500	25	62.5	> 500	CCCCCCCCCn1c(=O)c2c(-c3ccccc3)nc(-c3ccc[n+](CCCCCC)c3)n2c2ccccc21.[I-]	–	–	–	–	–	–	–	–
> 500	> 500	7.8	> 500	> 500	7.8	> 500	CCCCCCCCCn1c(=O)c2c(-c3ccccc3)nc(-c3ccc[n+](CCCCCCCCC)c3)n2c2ccccc21.[I-]	–	> 500	> 500	500	> 500	> 500	> 500	> 500
250	> 500	62.5	> 500	15.6	62.5	500	CCCCCCn1c(=O)c2c(-c3ccccc3)nc(-c3ccc[n+](CCCCCC)c3)n2c2ccccc21.[I-]	–	–	–	–	–	–	–	–
> 500	500	125	> 500	62.5	31.3	> 500	Cn1c(=O)c2c(-c3ccccc3)nc(-c3ccc[n+](Cc4ccccc4)c3)n2c2ccccc21.[Cl-]	–	–	–	–	–	–	–	–

Reference: ChEMBL document CHEMBL2407024, “Antimicrobial activity of imidazo[1,5-a]quinoxaline derivatives with pyridinium moiety” (Eur J Med Chem, 2013)
